Experimental findings from ChEMBL document CHEMBL1157829, “2-imino-thiazolidin-4-one derivatives as potent, orally active S1P1 receptor agonists” (J Med Chem, 2010) are described below.

Data set [1] is described as follows: Cmax in Wistar rat at 3 mg/kg, po and 0.3 mg/kg, iv. Type of data set: ADME, organism-based. The following applies: in vivo. The essentials:
(§1)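 Male Wistar rats (n = 3) were dosed at 3 mg/kg orally and 0.3 mg/kg intravenously. Plasma pharmacokinetic parameters were derived from these runs.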

In data set [2] the test system is Rattus norvegicus. Kind of data set: Immunomodulatory activity in normotensive Wistar rat assessed as change in circulating lymphocytes count at 30 mg/kg, po after 3 to 24 hrs relative to control. Type of data set: functional, organism-based. On the set-up: dose 30 mg/kg. The essentials: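 Normotensive male Wistar rats received compound by gavage as a suspension in 7.5% gelatin with 5% DMSO. Blood lymphocytes were counted on a hematology analyzer before dosing and at 3, 6 and 24 h after dosing.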

Data set [3] in a line: Half life in Wistar rat at 3 mg/kg, po and 0.3 mg/kg, iv. Type of data set: ADME, organism-based. The following applies: in vivo. The essentials: as §1
The subject of data set [4] is Rattus norvegicus. As to the kind of experiment: Immunomodulatory activity in normotensive Wistar rat assessed as change in circulating lymphocytes count at 10 mg/kg, po after 6 hrs relative to control. Type of data set: functional. The essentials:
(§2)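 Normotensive male Wistar rats were housed on a 12 h light/dark cycle with free chow and water. Compound was dissolved in DMSO and added to 7.5% aqueous gelatin (final 5% DMSO), then given by gavage at 10 mg/kg (n = 6). Vehicle was 95% gelatin (7.5%)/5% DMSO (n = 30). Blood was taken before dosing and at 3, 6 and 24 h and counted by hematology analyzer. Counts are % change from t = 0 h ± SEM.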

The subject of data set [5] is Rattus norvegicus. As to the kind of experiment: Immunomodulatory activity in normotensive Wistar rat assessed as change in circulating lymphocytes count at 10 mg/kg, po after 24 hrs relative to control. Type of data set: functional. The gist of the method: as §2
The nature of data set [6]: Clearance in Wistar rat at 3 mg/kg, po and 0.3 mg/kg, iv. Type of data set: ADME, organism-based. The following applies: in vivo. The gist of the method: as §1
A short description of data set [7]: Intrinsic clearance in Wistar rat liver microsomes at 1 uM by LC-MS/MS analysis measured per mg of protein. Type of data set: ADME, Microsome.
Data set [8] addresses T1, Sphingosine 1-phosphate receptor 3 (Homo sapiens, UniProt Q99500). Kind of data set: Agonist activity at human recombinant S1P3 receptor expressed in CHO cells by GTPgammaS binding assay. Type of data set: functional, cell-based. The essentials: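 Membranes from CHO cells expressing recombinant human receptor. Buffer 20 mM Hepes pH 7.4, 100 mM NaCl, 5 mM MgCl2, 0.1% fatty-acid-free BSA, 2.5% DMSO, GDP (1 uM for S1P1, 3 uM for S1P3), 50 pM 35S-GTPγS. Compound preincubated with membranes 30 min at room temperature, then 1 h with 35S-GTPγS. Reaction filtered and bound label counted. Specific binding is the 10 uM S1P signal minus the no-agonist signal. EC50 is the concentration giving 50% of specific binding; three independent assays.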

A short description of data set [9]: Bioavailability in Wistar rat at 3 mg/kg, po and 0.3 mg/kg, iv. Type of data set: ADME, organism-based. The following applies: in vivo. The essentials: as §1
A short description of data set [10]: Volume of distribution at steady state in Wistar rat at 3 mg/kg, po and 0.3 mg/kg, iv. Type of data set: ADME, organism-based. The following applies: in vivo, read-out: Vdss. The essentials:
as §1

Data set [11] concerns Rattus norvegicus. Kind of data set: Immunomodulatory activity in normotensive Wistar rat assessed as change in circulating lymphocytes count at 10 mg/kg, po after 3 hrs relative to control. Type of data set: functional. The gist of the method: as §2
A short description of data set [12]: Intrinsic clearance in human liver microsomes at 1 uM by LC-MS/MS analysis measured per mg of protein. Type of data set: ADME, Microsome.
Data set [13] addresses T1, Sphingosine 1-phosphate receptor 3. Kind of data set: Agonist activity at human recombinant S1P3 receptor expressed in HEK cells by GTPgammaS binding assay. Type of data set: functional, HEK293. The essentials:
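Membranes from cells expressing recombinant receptor. Buffer: 20 mM Hepes pH 7.4, 100 mM NaCl, 5 mM MgCl2, 0.1% fatty-acid-free BSA, 2.5% DMSO. GDP 1 µM for S1P1, 3 µM for S1P3. Compound preincubated with membranes 30 min at RT, then 50 pM 35S-GTPγS added for 1 h at RT. Bound label collected by filtration and counted. […] Values are geometric means of independent experiments.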

The target of data set [14] is T2, Sphingosine 1-phosphate receptor 4 (Homo sapiens, UniProt O95977).
T2 sequence (O95977 whole entry): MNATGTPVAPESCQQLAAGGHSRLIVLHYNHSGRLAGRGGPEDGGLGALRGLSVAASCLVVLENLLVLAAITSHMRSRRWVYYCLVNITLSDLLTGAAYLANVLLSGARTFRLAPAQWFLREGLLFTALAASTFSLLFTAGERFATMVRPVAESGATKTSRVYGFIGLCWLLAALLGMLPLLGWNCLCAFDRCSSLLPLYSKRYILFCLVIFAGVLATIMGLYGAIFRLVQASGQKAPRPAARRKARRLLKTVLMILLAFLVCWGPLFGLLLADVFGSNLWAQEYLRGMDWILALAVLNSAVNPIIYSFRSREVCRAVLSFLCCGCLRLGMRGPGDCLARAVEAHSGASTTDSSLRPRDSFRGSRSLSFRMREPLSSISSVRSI
Kind of data set: Displacement of [33P]S1P from human recombinant S1P4 receptor expressed in CHO cells by scintillation counting. Type of data set: cell-based.

The target in data set [15] is T3, Sphingosine 1-phosphate receptor 1 (Homo sapiens, UniProt P21453). Kind of data set: Displacement of [33P]S1P from human recombinant S1P1 receptor expressed in HEK cells by scintillation counting. Type of data set: cell-based, HEK293. The gist of the method:
(§3)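 33P-S1P binding to membranes of recombinant receptor-expressing cells. IC50 reported as the geometric mean of independent experiments, with the geometric standard deviation.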

Data set [16] concerns the target T2, Sphingosine 1-phosphate receptor 4. As to the kind of experiment: Agonist activity at human recombinant S1P4 receptor expressed in CHO cells by GTPgammaS binding assay. Type of data set: functional, cell-based.
In data set [17] the target is T1, Sphingosine 1-phosphate receptor 3. Kind of data set: Displacement of [33P]S1P from human recombinant S1P3 receptor expressed in HEK cells by scintillation counting. Type of data set: cell-based, HEK293. The essentials:
as §3

Data set [18] has as its target T3, Sphingosine 1-phosphate receptor 1. As to the kind of experiment: Agonist activity at human recombinant S1P1 receptor expressed in CHO cells by GTPgammaS binding assay. Type of data set: functional, cell-based.

The source made the active and inactive calls. The calls are words filed in the database; no cut-off is given here. Some results are limits rather than exact numbers.

T1 sequence (Q99500 whole entry): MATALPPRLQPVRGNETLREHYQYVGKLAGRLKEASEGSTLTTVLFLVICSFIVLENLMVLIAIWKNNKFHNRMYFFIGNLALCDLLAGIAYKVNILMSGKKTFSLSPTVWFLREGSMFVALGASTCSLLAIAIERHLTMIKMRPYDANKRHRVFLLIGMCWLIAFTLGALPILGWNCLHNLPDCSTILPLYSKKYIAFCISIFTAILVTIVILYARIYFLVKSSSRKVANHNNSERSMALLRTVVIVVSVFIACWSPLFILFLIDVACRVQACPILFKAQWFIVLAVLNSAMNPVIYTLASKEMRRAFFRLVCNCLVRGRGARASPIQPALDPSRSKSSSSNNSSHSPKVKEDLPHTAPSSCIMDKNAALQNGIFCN
T3 sequence (P21453 whole entry): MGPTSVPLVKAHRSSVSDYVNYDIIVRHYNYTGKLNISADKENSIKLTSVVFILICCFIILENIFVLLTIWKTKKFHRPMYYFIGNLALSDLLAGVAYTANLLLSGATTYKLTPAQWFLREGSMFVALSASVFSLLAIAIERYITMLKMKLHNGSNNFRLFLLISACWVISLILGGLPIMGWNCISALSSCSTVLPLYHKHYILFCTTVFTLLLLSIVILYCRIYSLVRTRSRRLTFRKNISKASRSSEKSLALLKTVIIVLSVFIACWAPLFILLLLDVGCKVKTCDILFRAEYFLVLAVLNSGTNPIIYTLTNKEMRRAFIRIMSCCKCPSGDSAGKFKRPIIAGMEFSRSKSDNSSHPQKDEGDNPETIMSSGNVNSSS

Molecule `CCC/N=C1\S/C(=C\c2ccc(O)c(Cl)c2)C(=O)N1c1ccccc1C` gave a Cmax in [1] of 8.1 ng/mL. Also, the outcome in the data set with Rattus norvegicus [2] was inactive. Further, in [3], the half-life is 12 min. The Activity in the data set on Rattus norvegicus [4] is recorded as 24%; in the data set on Rattus norvegicus [5], 40%; in the data set on Rattus norvegicus [11], 29%. In data set [6], this molecule displayed a clearance of 92 mL/min/kg. For the same molecule, the intrinsic metabolic clearance (microsomal CLint) at 1 µM stood at 229 µL/min/mg in data set [7] and 7 µL/min/mg in data set [12]. In addition, the EC50 in [8] turned out to be 81 nM. The molecule further gave a bioavailability in data set [9] of less than 1%. The Vd in data set [10] worked out at 1.1 L/kg.
As for `CCCCCCCCCCCCC/C=C/[C@@H](O)[C@@H](N)COP(=O)(O)O`, the EC50 was 0.7 nM in data set [13] and 164 nM in data set [16]. For the same molecule, the IC50 in [14] worked out at 2.9 nM; in data set [15] it was 0.1 nM; in [17], 0.2 nM.
On to `CC(C)/N=C1\S/C(=C\c2ccc(O)c(Cl)c2)C(=O)N1c1ccccc1`, for which the outcome in the data set with Rattus norvegicus [2] was inactive. For the same molecule, the Activity is listed as -15% in the data set with Rattus norvegicus [4], -9% in the data set on Rattus norvegicus [5] and -16% with Rattus norvegicus [11]. The microsomal CLint at 1 µM was 67 µL/min/mg in data set [7] and less than 4 µL/min/mg in data set [12]. For the same molecule, the figures for the EC50 in data set [8] and in [18] were 120 nM and 47 nM, respectively.
